Test results reported in ChEMBL document CHEMBL3421533, “The Discovery of Orally Bioavailable Tyrosine Threonine Kinase (TTK) Inhibitors: 3-(4-(heterocyclyl)phenyl)-1H-indazole-5-carboxamides as Anticancer Agents” (J Med Chem, 2015).

Tests used:
[1] = target: Aurora kinase B/Inner centromere protein (Homo sapiens, UniProt Q96GD4); assay: Inhibition of AURKB/INCENP (unknown origin) preincubated for 15 mins prior to ATP addition by FRET-based homogenous assay; type: protein-complex assay
Outline: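 The enzyme was AURKB/INCENP in a FRET-based homogeneous assay run to kit specifications, with ATP at 128 μM. […] Each IC50 came from a single determination, reported with its standard fitting error.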

[2] = target: T1, Dual specificity protein kinase TTK (Homo sapiens, UniProt P33981); assay: Inhibition of amino terminal GST-fused full length human TTK using His6-SUMO-TTK-N as substrate preincubated for 15 mins prior to ATP addition by indirect ELISA detection system
T1 sequence (P33981 whole entry): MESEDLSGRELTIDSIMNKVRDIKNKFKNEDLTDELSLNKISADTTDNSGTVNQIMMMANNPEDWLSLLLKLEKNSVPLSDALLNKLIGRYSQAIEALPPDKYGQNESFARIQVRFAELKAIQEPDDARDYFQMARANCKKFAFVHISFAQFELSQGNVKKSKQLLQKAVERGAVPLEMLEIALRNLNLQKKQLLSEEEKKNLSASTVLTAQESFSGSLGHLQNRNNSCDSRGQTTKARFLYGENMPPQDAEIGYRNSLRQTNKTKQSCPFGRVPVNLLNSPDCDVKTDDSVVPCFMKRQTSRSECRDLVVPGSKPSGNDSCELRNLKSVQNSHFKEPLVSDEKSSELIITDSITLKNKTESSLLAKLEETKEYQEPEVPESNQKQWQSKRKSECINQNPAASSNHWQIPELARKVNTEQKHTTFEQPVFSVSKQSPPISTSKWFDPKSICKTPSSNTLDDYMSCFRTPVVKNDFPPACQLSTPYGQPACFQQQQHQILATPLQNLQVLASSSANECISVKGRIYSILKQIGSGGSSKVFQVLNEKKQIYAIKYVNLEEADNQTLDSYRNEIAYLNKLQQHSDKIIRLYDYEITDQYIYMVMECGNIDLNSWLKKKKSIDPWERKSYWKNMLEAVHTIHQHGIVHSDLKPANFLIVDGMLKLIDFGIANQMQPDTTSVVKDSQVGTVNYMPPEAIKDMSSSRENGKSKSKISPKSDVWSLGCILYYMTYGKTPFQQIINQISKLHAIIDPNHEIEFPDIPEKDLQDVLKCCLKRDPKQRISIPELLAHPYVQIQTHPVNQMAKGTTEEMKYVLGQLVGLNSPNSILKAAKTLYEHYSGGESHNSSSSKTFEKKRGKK

[3] = Cytotoxicity against human HCT116 cells after 5 days by sulforhodamine B assay; type: functional, HCT-116
Outline: (§1)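 Cancer lines were seeded at 800–6000 cells per well according to growth rate, 24 h before compound overlay. After culture, cells were fixed in situ and stained with sulforhodamine B. GI50 values were derived by curve fitting.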

MDA-MB-468 = assay: Cytotoxicity against human MDA-MB-468 cells after 5 days by sulforhodamine B assay; type: functional; outline: as §1
[4] = Cytotoxicity against human OVCAR3 cells after 5 days by sulforhodamine B assay; type: functional, OVCAR-3
[5] = Half life in mouse liver microsomes at 1 uM by LC-MS analysis; type: ADME; conditions: liver microsomes
[6] = Half life in rat liver microsomes at 1 uM by LC-MS analysis; type: ADME; conditions: liver microsomes
Cytochrome P450 3A4 = Cytochrome P450 3A4 (Homo sapiens, UniProt P08684); assay: Inhibition of human CYP3A4 using BFC as substrate preincubated for 10 mins followed by enzyme/substrate addition measured after 30 mins by fluorescence assay; type: ADME
Cytochrome P450 3A4, sequence (P08684 whole entry, the tested form may be a part): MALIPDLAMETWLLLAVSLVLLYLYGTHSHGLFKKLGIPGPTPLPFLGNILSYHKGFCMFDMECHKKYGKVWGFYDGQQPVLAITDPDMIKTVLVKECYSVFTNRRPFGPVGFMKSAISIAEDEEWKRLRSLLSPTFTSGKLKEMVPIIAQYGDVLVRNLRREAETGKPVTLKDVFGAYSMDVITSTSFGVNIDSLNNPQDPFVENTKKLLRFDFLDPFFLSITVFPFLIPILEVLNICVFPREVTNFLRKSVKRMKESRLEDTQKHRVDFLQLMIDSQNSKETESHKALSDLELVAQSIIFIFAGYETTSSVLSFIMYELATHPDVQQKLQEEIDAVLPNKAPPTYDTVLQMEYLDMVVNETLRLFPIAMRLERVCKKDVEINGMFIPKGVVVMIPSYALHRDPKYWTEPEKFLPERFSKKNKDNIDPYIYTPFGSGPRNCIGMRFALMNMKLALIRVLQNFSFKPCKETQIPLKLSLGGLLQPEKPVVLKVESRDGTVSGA

Homo sapiens = species: Homo sapiens; assay: Selectivity ratio of IC50 for AURKB/INCENP (unknown origin) to IC50 for amino terminal GST-fused full length human TTK
[7] = Cmax in athymic CD1 nude mouse at 10 mg/kg, po by LC-MS/MS analysis; type: ADME, organism-based; parameters: dose 10 mg/kg, route oral; conditions: athymic CD1 nude, in vivo
[8] = AUCinfinity in athymic CD1 nude mouse at 10 mg/kg, po by LC-MS/MS analysis; type: ADME, organism-based, Plasma; parameters: time infinity, dose 10 mg/kg, route oral; conditions: athymic CD1 nude, plasma
[9] = Homo sapiens, MDA-MB-468, 120 h

Aurora kinase B/Inner centromere protein, sequence (Q96GD4 whole entry): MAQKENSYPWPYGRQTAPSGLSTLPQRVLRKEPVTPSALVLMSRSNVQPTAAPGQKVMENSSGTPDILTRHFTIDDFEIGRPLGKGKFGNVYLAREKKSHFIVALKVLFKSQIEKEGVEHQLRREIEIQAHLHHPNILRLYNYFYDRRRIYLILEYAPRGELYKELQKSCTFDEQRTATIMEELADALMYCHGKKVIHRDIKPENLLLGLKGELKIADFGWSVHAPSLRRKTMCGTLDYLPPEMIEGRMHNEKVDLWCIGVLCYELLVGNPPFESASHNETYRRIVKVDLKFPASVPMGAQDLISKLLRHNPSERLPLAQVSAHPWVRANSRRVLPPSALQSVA
Aurora kinase B/Inner centromere protein, sequence (Q9NQS7 whole entry, further chain): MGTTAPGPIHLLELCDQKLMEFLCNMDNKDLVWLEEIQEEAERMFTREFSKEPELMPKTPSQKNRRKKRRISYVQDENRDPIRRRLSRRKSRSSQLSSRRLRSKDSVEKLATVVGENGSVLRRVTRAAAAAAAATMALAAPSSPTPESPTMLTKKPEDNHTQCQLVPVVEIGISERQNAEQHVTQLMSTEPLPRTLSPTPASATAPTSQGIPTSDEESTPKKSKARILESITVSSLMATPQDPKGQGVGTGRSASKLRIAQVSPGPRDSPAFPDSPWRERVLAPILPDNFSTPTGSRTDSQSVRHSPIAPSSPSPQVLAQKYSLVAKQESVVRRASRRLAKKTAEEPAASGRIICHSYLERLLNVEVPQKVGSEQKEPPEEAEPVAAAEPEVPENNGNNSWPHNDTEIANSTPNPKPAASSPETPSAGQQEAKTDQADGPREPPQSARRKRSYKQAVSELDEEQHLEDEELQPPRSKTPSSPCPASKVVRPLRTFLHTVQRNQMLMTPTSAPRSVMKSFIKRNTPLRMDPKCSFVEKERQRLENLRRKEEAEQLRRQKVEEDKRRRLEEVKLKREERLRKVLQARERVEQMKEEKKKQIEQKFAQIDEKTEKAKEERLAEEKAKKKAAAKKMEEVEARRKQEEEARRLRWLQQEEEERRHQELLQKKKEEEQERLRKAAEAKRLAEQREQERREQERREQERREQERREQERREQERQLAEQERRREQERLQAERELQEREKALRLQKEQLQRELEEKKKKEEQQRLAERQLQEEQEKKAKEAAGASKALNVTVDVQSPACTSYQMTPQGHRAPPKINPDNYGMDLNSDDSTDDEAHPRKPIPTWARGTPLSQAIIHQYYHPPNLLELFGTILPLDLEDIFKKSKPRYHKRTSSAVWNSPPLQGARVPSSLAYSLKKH

Structure (SMILES) | IC50 [1] | IC50 [2] | GI50 ([3]; Homo sapiens, HCT-116, 120 h) | GI50 (MDA-MB-468; [9]) | GI50 ([4]; Homo sapiens, OVCAR-3, 120 h) | half-life at 1 µM [5] | IC50 (Cytochrome P450 3A4) | also measured
NS(=O)(=O)c1cccc(-c2n[nH]c3ccc(C(=O)NC(c4ccccc4)C4CC4)cc23)c1 (stereo not given) | 5000 nM | – | – | – | – | – | – | –
CC[C@@H](NC(=O)c1ccc2[nH]nc(-c3ccc(OC4CCN(C)CC4)cc3)c2c1)c1ccccc1Cl | 38 nM | – | – | – | – | – | – | –
O=C(NCC1(N2CCOCC2)CCCCC1)c1ccc2[nH]nc(-c3ccc(N4CCC(O)CC4)cc3)c2c1 | – | 230 nM | 48 nM | 210 nM | – | – | – | –
O=C(NCC1(N2CCOCC2)CCCCC1)c1ccc2[nH]nc(-c3ccc(N4CC5CCC(C4)O5)cc3)c2c1 | – | 18 nM | 150 nM | 650 nM | 690 nM | – | – | –
O=C(NCC1(N2CCOCC2)CCCCC1)c1ccc2[nH]nc(-c3ccc(N4C5CCC4COC5)cc3)c2c1 | 800 nM | 1.1 nM | 1 nM | 25 nM | 17 nM | 2.7 min | – | half-life at 1 µM [6]: 9.6 min
O=C(N[C@H](c1ccccc1F)C1CC1)c1ccc2[nH]nc(-c3ccc(N4C5CCC4COC5)cc3)c2c1 | 470 nM | – | – | – | – | – | – | –
O=C(N[C@@H](c1ccccc1F)C1CC1)c1ccc2[nH]nc(-c3ccc(N4C5CCC4COC5)cc3)c2c1 | 980 nM | – | – | – | – | – | 240 nM | –
CC(C)[C@H](NC(=O)c1ccc2[nH]nc(-c3ccc(N4C5CCC4COC5)cc3)c2c1)c1ccccc1Cl | 1900 nM | – | – | – | – | – | 60 nM | –
O=C(N[C@H](c1ccccn1)C1CC1)c1ccc2[nH]nc(-c3ccc(N4C5CCC4COC5)cc3)c2c1 | 360 nM | 1.4 nM | 2 nM | 15 nM | 18 nM | > 60 min | – | half-life at 1 µM [6]: > 60 min
O=C(N[C@@H](c1ccccn1)C1CCCC1)c1ccc2[nH]nc(-c3ccc(N4C5CCC4COC5)cc3)c2c1 | 1400 nM | – | – | – | – | – | 360 nM | –
O=C(N[C@H](c1ccccn1)C1CCCC1)c1ccc2[nH]nc(-c3ccc(N4C5CCCC4COC5)cc3)c2c1 | 2800 nM | 8.3 nM | 25 nM | 180 nM | 200 nM | 50 min | – | –
CC(C)[C@H](NC(=O)c1ccc2[nH]nc(-c3ccc(N4[C@H]5CC[C@H]4CC(O)C5)cc3)c2c1)c1ccccc1Cl (stereo not given in full) | > 6300 nM | 6 nM | 9 nM | 21 nM | 7 nM | 34 min | – | half-life at 1 µM [6]: > 60 min; Ratio IC50 (Homo sapiens): > 100; Cmax [7]: 330 ng/mL; AUC(0-inf) [8]: 620 ng·h/mL
O=C(N[C@H](c1ccccc1)C1CC1)c1ccc2[nH]nc(-c3ccc(N4[C@H]5CC[C@H]4CC(O)C5)cc3)c2c1 (stereo not given in full) | 1100 nM | 2.8 nM | 22 nM | 70 nM | 120 nM | 47 min | – | half-life at 1 µM [6]: 35 min; Ratio IC50 (Homo sapiens): > 100; Cmax [7]: 480 ng/mL; AUC(0-inf) [8]: 670 ng·h/mL
O=C(N[C@@H](c1ccccn1)C1CCCC1)c1ccc2[nH]nc(-c3ccc(N4[C@H]5CC[C@H]4CC(O)C5)cc3)c2c1 (stereo not given in full) | 1800 nM | 4.1 nM | 15 nM | 30 nM | 90 nM | > 60 min | 230 nM | half-life at 1 µM [6]: 22 min; Ratio IC50 (Homo sapiens): > 100
O=C(N[C@@H](c1ncccn1)C1CCCC1)c1ccc2[nH]nc(-c3ccc(N4[C@H]5CC[C@H]4CC(O)C5)cc3)c2c1 (stereo not given in full) | 850 nM | 3.9 nM | 20 nM | 150 nM | 160 nM | > 60 min | – | –
CC(C)C[C@H](NC(=O)c1ccc2[nH]nc(-c3ccc(N4[C@H]5CC[C@H]4CC(O)C5)cc3)c2c1)c1ccccn1 (stereo not given in full) | 1500 nM | 1.7 nM | 2 nM | 17 nM | 140 nM | > 60 min | – | half-life at 1 µM [6]: 48 min
CC(C)C[C@@H](NC(=O)c1ccc2[nH]nc(-c3ccc(N4[C@H]5CC[C@H]4CC(O)C5)cc3)c2c1)c1ccccn1 (stereo not given in full) | 1600 nM | 2.7 nM | 5 nM | 26 nM | 82 nM | > 60 min | – | half-life at 1 µM [6]: 25 min

Structure (SMILES) | IC50 [1] | IC50 [2] | GI50 ([3]; Homo sapiens, HCT-116, 120 h) | GI50 (MDA-MB-468; [9]) | GI50 ([4]; Homo sapiens, OVCAR-3, 120 h) | half-life at 1 µM [5] | IC50 (Cytochrome P450 3A4) | also measured
CC(C)C[C@H](NC(=O)c1ccc2[nH]nc(-c3ccc(N4[C@H]5CCC[C@H]4CC(O)C5)cc3)c2c1)c1ccccn1 (stereo not given in full) | 980 nM | 14 nM | 150 nM | 450 nM | 730 nM | – | – | Ratio IC50 (Homo sapiens): > 100
O=C(N[C@@H](c1ccccn1)C1CCCC1)c1ccc2[nH]nc(-c3ccc(N4[C@H]5COC[C@H]4CC(O)C5)cc3)c2c1 (stereo not given in full) | 740 nM | 2.2 nM | 15 nM | 140 nM | 160 nM | 60 min | 330 nM | half-life at 1 µM [6]: 33 min; Ratio IC50 (Homo sapiens): > 100
CC(C)C[C@H](NC(=O)c1ccc2[nH]nc(-c3ccc(N4[C@H]5COC[C@H]4CC(O)C5)cc3)c2c1)c1ccccn1 (mixture of isomers) | 230 nM | – | – | – | – | – | – | –
CN1CCN(c2ccc(-c3n[nH]c4ccc(NC(=O)C(c5ccsc5)N5CCCC5)cc34)cc2S(C)(=O)=O)CC1 (racemic) | – | 18 nM | 280 nM | 900 nM | – | – | – | –
O=C(NC(c1ccccc1)C1CC1)c1ccc2[nH]nc(-c3cccc(N4CCOCC4)c3)c2c1 (racemic) | – | 340 nM | 5600 nM | 7800 nM | – | – | – | –
CN1CCC(Oc2ccc(-c3n[nH]c4ccc(C(=O)NC(c5ccccc5)C5CC5)cc34)cc2)CC1 (racemic) | 57 nM | – | – | – | – | – | – | –
CN1CCC(Oc2ccc(-c3n[nH]c4ccc(NC(=O)C(c5ccccn5)C5CCCC5)cc34)cc2)CC1 (racemic) | 71 nM | – | – | – | – | – | – | –
CN1CCC(Oc2ccc(-c3n[nH]c4ccc(C(=O)NC(c5ccccn5)C5CCCC5)cc34)cc2)CC1 (racemic) | 180 nM | – | – | – | – | – | – | –
O=CN1CCC(Oc2ccc(-c3n[nH]c4ccc(C(=O)NC(c5ccccc5)C5CC5)cc34)cc2)CC1 (racemic) | – | 16 nM | 130 nM | 360 nM | – | – | 1500 nM | –
O=CN1CCC(Oc2ccc(-c3n[nH]c4ccc(C(=O)NC(c5ccccn5)C5CC5)cc34)cc2)CC1 (racemic) | 95 nM | 9.4 nM | 35 nM | 260 nM | – | – | 1500 nM | –
CN1[C@@H]2CC[C@H]1C[C@@H](Oc1ccc(-c3n[nH]c4ccc(C(=O)NC(c5ccccc5)C5CC5)cc34)cc1)C2 (mixture of isomers) | 93 nM | 2.8 nM | 30 nM | 130 nM | – | – | 2400 nM | –
CN1[C@@H]2CC[C@H]1C[C@H](Oc1ccc(-c3n[nH]c4ccc(C(=O)NC(c5ccccc5)C5CC5)cc34)cc1)C2 (mixture of isomers) | – | 7.3 nM | 33 nM | 160 nM | – | – | – | –
O=C(N[C@H](c1ccccn1)C1CC1)c1ccc2[nH]nc(-c3ccc(N4[C@H]5CC[C@H]4CC(O)C5)cc3)c2c1 (stereo in doubt; 74) | 530 nM | 1.2 nM | 18 nM | – | – | > 60 min | 2100 nM | GI50 (MDA-MB-468): 16 nM; GI50 [4]: 20 nM; half-life at 1 µM [6]: > 60 min; Cmax [7]: 1600 ng/mL; AUC(0-inf) [8]: 1600 ng·h/mL
O=C(N[C@H](c1ccccn1)C1CCCC1)c1ccc2[nH]nc(-c3ccc(N4[C@H]5CC[C@H]4CC(O)C5)cc3)c2c1 (stereo in doubt; 76) | – | – | – | – | – | – | – | Ratio IC50 (Homo sapiens): > 100
O=C(N[C@@H](c1ccccn1)C1CC1)c1ccc2[nH]nc(-c3ccc(N4[C@H]5CC[C@H]4CC(O)C5)cc3)c2c1 (stereo in doubt; 87) | 1700 nM | 2.7 nM | – | – | – | – | 1400 nM | GI50 [3]: 48 nM; GI50 (MDA-MB-468): 210 nM; GI50 [4]: 310 nM
O=C(N[C@H](c1ccccn1)C1CCCC1)c1ccc2[nH]nc(-c3ccc(N4[C@H]5CC[C@H]4CC(O)C5)cc3)c2c1 (stereo in doubt; 88) | – | – | – | – | – | – | – | Ratio IC50 (Homo sapiens): > 100
